Consider ten compounds from ChEMBL document CHEMBL1146638, “Chemical basis for the biological activity of imexon and related cyanoaziridines” (J Med Chem, 2004).

Broadly, the IC50 is the concentration that gives 50% inhibition. Read a low IC50 as inhibition by little substance.

In test [1] the test system is L1210. Kind of test: Cytotoxicity against multidrug resistant (MDR) L1210 murine leukemia cells by MTT assay. The class given is functional, cell-based, Mus musculus. In outline:
(§1)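 Murine L1210 leukemia cells, drug-sensitive and multidrug-resistant (MDR) sublines, tested in culture. Viability read by MTT assay. Values reported as IC50 in µM.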
Background: Tetrazolium assays rely on reduction of a dye to a coloured formazan, in cell work by metabolically active cells.

In test [2] the test system is L1210. Description: Cytotoxicity against sensitive L1210 murine leukemia cells by MTT assay. The class given is functional, cell-based, Mus musculus. Put shortly: as §1
Test [3] deals with RPMI-8226. Description: Cytotoxicity against sensitive human myeloma 8226/S cells by MTT assay.

Several values for one entry are separate records, joined by “and”; a condition that tells them apart may be missing. Equal values may be shown once.

Regarding `N#CC1CN1C(=O)Nc1ccccc1` (stereo not drawn), the IC50 was 41.2 µM in test [1] (l1210) and 38.4 µM in test [2] (l1210).

`N#CC1CN1C(N)=O` (stereo not drawn): the concentration for half-maximal inhibition (IC50) in test [1] (Mus musculus, L1210) is more than 500 µM; in test [3], more than 500 µM; in test [2] (Mus musculus, L1210) it was more than 500 µM.

For `CC(=O)NC(CSCC1NC(=O)NC1=O)C(=O)O` (stereo not drawn), the IC50 in test [1] (Mus musculus, L1210) came out at 116 µM; in test [3] it was 56.3 µM; in test [2] (Mus musculus, L1210), 73.7 µM.

Take `NC(=O)N1CC1C1=NC(C(=O)O)CS1` (stereo not drawn): the 50% inhibitory concentration (IC50) is more than 500 µM in test [1] (Mus musculus, L1210) and more than 500 µM in test [2] (Mus musculus, L1210).

Regarding `O=C(Nc1ccccc1)N1CC1`, the IC50 in test [1] (l1210) is 5.8 µM and 28.4 µM.

Consider `N#CC1CN1` (stereo not drawn), for which the concentration for half-maximal inhibition (IC50) in test [1] (Mus musculus, L1210) was more than 500 µM; in test [2] (Mus musculus, L1210) it was more than 500 µM.

For `CNC(=O)N1CC1C1=NC(C(=O)O)CS1` (stereo not drawn), the IC50 was more than 500 µM in test [1] (Mus musculus, L1210) and more than 500 µM in test [2] (Mus musculus, L1210).

For the compound `CNC(=O)N1CC1C#N` (stereo not drawn), the IC50 is 36.7 µM in test [1] (Mus musculus, L1210); 15.5 µM in test [3]; 25.1 µM in test [2] (Mus musculus, L1210).

With `O=C(O)C1CSC(C2CN2)=N1` (stereo not drawn), the half-maximal inhibitory concentration (IC50) in test [1] (Mus musculus, L1210) was more than 500 µM; in test [2] (Mus musculus, L1210), more than 500 µM.

Consider `C[N+](C)(C)C(CSCC(C#N)NC(=O)Nc1ccccc1)C(=O)[O-]` (stereo not drawn), for which the 50% inhibitory concentration (IC50) in test [1] (Mus musculus, L1210) was more than 500 µM; in test [3] it was 44.9 µM; in test [2] (Mus musculus, L1210), 73.9 µM.
